Results taken from PubChem BioAssay.
The source made the active and inactive calls.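 Rule for the calls, unless noted: active = viability at or below 30% in both replicate assays; inconclusive = viability at or below 30% in just one of the two assays; inactive = the rest.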

Assay: reduced viability of SK-BR-3 breast cancer cells – cell-based, 24 h, human, pilot screen (AID 572;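 active = viability at or below 10% of carrier control in both of two separate runs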;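 note: compound exposure lasted between 18 and 24 h rather than exactly 24 h; 100% = carrier-treated control wells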)
Details: SK-BR-3 viability, CellTiter-Glo luminescence, at 10 µM, hits give low values

Q: Which viability does the source give for `CC1/C(=N/O)C(CN(C)C)C2CC1C2(C)C` (stereo not given) here?
A: The viability was 107% (inactive).

Q: For `O=C(Nc1cccc(F)c1)c1ccc2c(c1)OCO2`, which viability is on record?
A: Its viability is 97.5% (inactive).

Q: Which viability does the source give for `COc1ccccc1N=Cc1nc(-c2ccccc2)oc1OC(C)=O` here?
A: The viability was 99% (inactive).

Q: Which viability does the source give for `CC(=O)Nc1ccc(S(=O)(=O)NCc2cn3c(C)csc3n2)cc1` here?
A: Its viability is 116% (inactive).

Q: With `O=C(c1ccccc1Br)N1CCN(c2ccccc2)CC1` as the compound, how does the viability read?
A: The viability was 85% (inactive).

Q: Which viability does the source give for `COc1cccc(OC)c1C(=O)Nc1ccc(CN2CCCCC2)cc1` here?
A: The viability was 98.5% (inactive).

Q: For `O=C(Cn1nnc(-c2ccccc2)n1)Nc1ccccc1N1CCOCC1`, which viability is on record?
A: The viability was 99.5% (inactive).

Q: With `CCCCSc1cc(C)nc2ncnn12` as the compound, how does the viability read?
A: Its viability is 98.5% (inactive).

Q: With `COCCn1c(C)cc(C(=O)COC(=O)CCN2C(=O)c3ccccc3C2=O)c1C` as the compound, how does the viability read?
A: The viability was 94.5% (inactive).

Q: With `Cc1cc(=O)n(CC(C)C)c(O)c1C#N` as the compound, how does the viability read?
A: Its viability is 106% (inactive).

Q: With `Cc1nc2cc(Cl)ccc2n1CCO` as the compound, how does the viability read?
A: Its viability is 101% (inactive).

Q: Which viability does the source give for `CCCN1CCN(C(=O)Cn2c(=O)oc3cc(S(=O)(=O)NCc4ccccc4)ccc32)CC1` here?
A: Its viability is 92.5% (inactive).

Q: For `COc1ccc2cc(C#N)c(SCC(=O)N3CCCC3)nc2c1`, which viability is on record?
A: The viability was 97% (inactive).

Q: Which viability does the source give for `CCn1c(=O)cc(OCC(=O)NC2CCCCC2)c2ccccc21` here?
A: The viability was 86% (inactive).

Q: For `CC(C(=O)Nc1ccccc1-c1ccccc1)N1CCN(C(=O)c2ccco2)CC1` (stereo not given), which viability is on record?
A: The viability was 91.5% (inactive).

Q: For `Cc1c(C(=O)NCc2cccnc2)sc2ncn(CC(=O)N3CCCCC3C)c(=O)c12` (stereo not given), which viability is on record?
A: Its viability is 98% (inactive).

Q: With `O=C(c1cn(-c2ccccc2)nc1-c1cccs1)N1CCN(c2ccccn2)CC1` as the compound, how does the viability read?
A: The viability was 101% (inactive).

Q: With `CCOc1ccc2[nH]c(=O)c(C(c3nnnn3Cc3ccco3)N3CCC(C)CC3)cc2c1` (stereo not given) as the compound, how does the viability read?
A: Its viability is 80.5% (inactive).

Q: Which viability does the source give for `c1ccc(-c2nnc(-c3ccco3)n2-c2ccccc2)cc1` here?
A: The viability was 81.5% (inactive).

Q: For `N#Cc1ccccc1NC(=O)CSc1nnc(-c2ccccc2)n1-c1ccccc1`, which viability is on record?
A: The viability was 81.5% (inactive).

Q: For `Cc1ccc(-n2cnnn2)c2cccnc12`, which viability is on record?
A: Its viability is 95.5% (inactive).

Q: With `Cc1ccc(-c2[nH]nc3c2C(c2ccc(OC(=O)N4CCOCC4)cc2)C(C#N)=C(N)O3)cc1` (stereo not given) as the compound, how does the viability read?
A: The viability was 89% (inactive).

Q: For `CC(C)=CC(=O)N1CCCc2ccccc21`, which viability is on record?
A: Its viability is 112% (inactive).

Q: For `CCOC(=O)c1cc2n(n1)C(C(F)(F)C(F)(F)F)CC(C)N2` (stereo not given), which viability is on record?
A: The viability was 92% (inactive).

Q: For `c1ccc(-c2ccccc2OCCn2cncn2)cc1`, which viability is on record?
A: Its viability is 93% (inactive).

Q: For `CC(C)Cn1c(N)c(C(=O)COC(=O)c2ccc3c(c2)OCCO3)c(=O)n(C)c1=O`, which viability is on record?
A: The viability was 87% (inactive).

Q: With `COc1ccc(Cn2c(CCCO)nc3ccccc32)cc1OC` as the compound, how does the viability read?
A: The viability was 98.5% (inactive).

Q: With `CN(C)C(=O)N1CCCC(C(=O)NCc2ccccc2)C1` (stereo not given) as the compound, how does the viability read?
A: Its viability is 89% (inactive).

Q: Which viability does the source give for `O=C(CN1C(=O)c2cccc3cccc1c23)N1CCN(c2ccccc2)CC1` here?
A: Its viability is 100% (inactive).

Q: For `CC(C)(C)OC(=O)NCCc1nnc(SCC(=O)c2ccc(Cl)cc2)o1`, which viability is on record?
A: Its viability is 97.5% (inactive).

Q: For `CCOC(=O)N1CCN(c2c(N3CCN(c4ccccc4OC)CC3)c(=O)c2=O)CC1`, which viability is on record?
A: Its viability is 94.5% (inactive).

Q: For `Cn1c(=O)c2ncn(CC(=O)NCCOc3ccc(C(C)(C)C)cc3)c2n(C)c1=O`, which viability is on record?
A: Its viability is 96.5% (inactive).

Q: With `COc1ccc(-c2cc(C(=O)NCc3ccc(Cl)cc3)no2)cc1OC` as the compound, how does the viability read?
A: The viability was 92.5% (inactive).

Q: For `CCOC(=O)c1ccc(NC(=O)CCNc2c(N3CCCC3)c(=O)c2=O)cc1`, which viability is on record?
A: Its viability is 104% (inactive).

Q: Which viability does the source give for `CCOC(=O)CSc1nnc(CCc2nc3ccccc3[nH]2)n1C` here?
A: The viability was 118% (inactive).

Q: Which viability does the source give for `CCOc1ccc(-c2nnn(CCC(=O)O)n2)cc1OC` here?
A: The viability was 95.5% (inactive).

Q: For `CCCCNC(=O)CN(C1CCCCC1)S(C)(=O)=O`, which viability is on record?
A: The viability was 104% (inactive).

Q: Which viability does the source give for `CCOCCCNC(=O)C1CCC(=O)N1CCc1ccccc1` (stereo not given) here?
A: The viability was 100% (inactive).

Q: With `OC(COc1ccc2ccccc2c1)CN1CCOCC1` (stereo not given) as the compound, how does the viability read?
A: The viability was 98.5% (inactive).

Q: With `COc1ccccc1CN1C(=O)CCC1(C)C(=O)NC1CCCCCC1` (stereo not given) as the compound, how does the viability read?
A: Its viability is 83% (inactive).

Assay: HUVEC growth inhibition – cell-based, human, primary screen (AID 575);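 note: 100% = median of untreated cell wells with 0.1% DMSO on each plate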
Details: HUVEC proliferation, CellTiter-Glo luminescence, 72 h; at 10 µM; hits give low values
Method in brief: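 Assay system: primary human umbilical vein endothelial cells / Buffer or medium: endothelial basal medium with 2% FBS plus growth supplements / Compound dosing: one dose, 10 µM final, 0.1% DMSO / Timing: 72 h treatment at 37 °C / Signal: CTG luminescence / Benchmarks: 32 DMSO-only cell-control wells (high), 32 MePR drug-control wells (low) per plate / Plate: collagen-coated 384-well format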

Q: Which viability does the source give for `CC1/C(=N/O)C(CN(C)C)C2CC1C2(C)C` (stereo not given) here?
A: Its viability is 99.3% (inactive).

Q: With `O=C(Nc1cccc(F)c1)c1ccc2c(c1)OCO2` as the compound, how does the viability read?
A: The viability was 103% (inactive).

Q: With `COc1ccccc1N=Cc1nc(-c2ccccc2)oc1OC(C)=O` as the compound, how does the viability read?
A: Its viability is 79.2% (inactive).

Q: With `CC(=O)Nc1ccc(S(=O)(=O)NCc2cn3c(C)csc3n2)cc1` as the compound, how does the viability read?
A: The viability was 107% (inactive).

Q: With `O=C(c1ccccc1Br)N1CCN(c2ccccc2)CC1` as the compound, how does the viability read?
A: Its viability is 93.6% (inactive).

Q: With `COc1cccc(OC)c1C(=O)Nc1ccc(CN2CCCCC2)cc1` as the compound, how does the viability read?
A: Its viability is 102% (inactive).

Q: For `O=C(Cn1nnc(-c2ccccc2)n1)Nc1ccccc1N1CCOCC1`, which viability is on record?
A: Its viability is 110% (inactive).

Q: With `CCCCSc1cc(C)nc2ncnn12` as the compound, how does the viability read?
A: Its viability is 75.2% (inactive).

Q: Which viability does the source give for `COCCn1c(C)cc(C(=O)COC(=O)CCN2C(=O)c3ccccc3C2=O)c1C` here?
A: The viability was 97.9% (inactive).

Q: Which viability does the source give for `Cc1cc(=O)n(CC(C)C)c(O)c1C#N` here?
A: Its viability is 99.4% (inactive).

Q: With `Cc1nc2cc(Cl)ccc2n1CCO` as the compound, how does the viability read?
A: The viability was 102% (inactive).

Q: Which viability does the source give for `CCCN1CCN(C(=O)Cn2c(=O)oc3cc(S(=O)(=O)NCc4ccccc4)ccc32)CC1` here?
A: Its viability is 85.6% (inactive).

Q: With `COc1ccc2cc(C#N)c(SCC(=O)N3CCCC3)nc2c1` as the compound, how does the viability read?
A: The viability was 90.4% (inactive).

Q: For `CCn1c(=O)cc(OCC(=O)NC2CCCCC2)c2ccccc21`, which viability is on record?
A: Its viability is 91.5% (inactive).

Q: With `CC(C(=O)Nc1ccccc1-c1ccccc1)N1CCN(C(=O)c2ccco2)CC1` (stereo not given) as the compound, how does the viability read?
A: Its viability is 96.2% (inactive).

Q: With `Cc1c(C(=O)NCc2cccnc2)sc2ncn(CC(=O)N3CCCCC3C)c(=O)c12` (stereo not given) as the compound, how does the viability read?
A: The viability was 102% (inactive).

Q: Which viability does the source give for `O=C(c1cn(-c2ccccc2)nc1-c1cccs1)N1CCN(c2ccccn2)CC1` here?
A: The viability was 72.4% (inactive).

Q: Which viability does the source give for `CCOc1ccc2[nH]c(=O)c(C(c3nnnn3Cc3ccco3)N3CCC(C)CC3)cc2c1` (stereo not given) here?
A: Its viability is 82.3% (inactive).

Q: With `c1ccc(-c2nnc(-c3ccco3)n2-c2ccccc2)cc1` as the compound, how does the viability read?
A: The viability was 87% (inactive).

Q: For `N#Cc1ccccc1NC(=O)CSc1nnc(-c2ccccc2)n1-c1ccccc1`, which viability is on record?
A: The viability was 102% (inactive).

Q: Which viability does the source give for `Cc1ccc(-n2cnnn2)c2cccnc12` here?
A: The viability was 72.1% (inactive).

Q: With `Cc1ccc(-c2[nH]nc3c2C(c2ccc(OC(=O)N4CCOCC4)cc2)C(C#N)=C(N)O3)cc1` (stereo not given) as the compound, how does the viability read?
A: The viability was 106% (inactive).

Q: For `CC(C)=CC(=O)N1CCCc2ccccc21`, which viability is on record?
A: Its viability is 105% (inactive).

Q: Which viability does the source give for `CCOC(=O)c1cc2n(n1)C(C(F)(F)C(F)(F)F)CC(C)N2` (stereo not given) here?
A: The viability was 105% (inactive).

Q: For `c1ccc(-c2ccccc2OCCn2cncn2)cc1`, which viability is on record?
A: The viability was 104% (inactive).

Q: For `CC(C)Cn1c(N)c(C(=O)COC(=O)c2ccc3c(c2)OCCO3)c(=O)n(C)c1=O`, which viability is on record?
A: Its viability is 71.3% (inactive).

Q: With `COc1ccc(Cn2c(CCCO)nc3ccccc32)cc1OC` as the compound, how does the viability read?
A: The viability was 105% (inactive).

Q: With `CN(C)C(=O)N1CCCC(C(=O)NCc2ccccc2)C1` (stereo not given) as the compound, how does the viability read?
A: Its viability is 102% (inactive).

Q: Which viability does the source give for `O=C(CN1C(=O)c2cccc3cccc1c23)N1CCN(c2ccccc2)CC1` here?
A: Its viability is 111% (inactive).

Q: With `CC(C)(C)OC(=O)NCCc1nnc(SCC(=O)c2ccc(Cl)cc2)o1` as the compound, how does the viability read?
A: The viability was 93.1% (inactive).

Q: With `CCOC(=O)N1CCN(c2c(N3CCN(c4ccccc4OC)CC3)c(=O)c2=O)CC1` as the compound, how does the viability read?
A: Its viability is 109% (inactive).

Q: For `Cn1c(=O)c2ncn(CC(=O)NCCOc3ccc(C(C)(C)C)cc3)c2n(C)c1=O`, which viability is on record?
A: Its viability is 100% (inactive).

Q: With `COc1ccc(-c2cc(C(=O)NCc3ccc(Cl)cc3)no2)cc1OC` as the compound, how does the viability read?
A: Its viability is 83% (inactive).

Q: Which viability does the source give for `CCOC(=O)c1ccc(NC(=O)CCNc2c(N3CCCC3)c(=O)c2=O)cc1` here?
A: The viability was 91.6% (inactive).

Q: Which viability does the source give for `CCOC(=O)CSc1nnc(CCc2nc3ccccc3[nH]2)n1C` here?
A: Its viability is 87.5% (inactive).

Q: With `CCOc1ccc(-c2nnn(CCC(=O)O)n2)cc1OC` as the compound, how does the viability read?
A: Its viability is 104% (inactive).

Q: For `CCCCNC(=O)CN(C1CCCCC1)S(C)(=O)=O`, which viability is on record?
A: The viability was 101% (inactive).

Q: With `CCOCCCNC(=O)C1CCC(=O)N1CCc1ccccc1` (stereo not given) as the compound, how does the viability read?
A: The viability was 84.7% (inactive).

Q: With `OC(COc1ccc2ccccc2c1)CN1CCOCC1` (stereo not given) as the compound, how does the viability read?
A: Its viability is 82.6% (inactive).

Q: Which viability does the source give for `COc1ccccc1CN1C(=O)CCC1(C)C(=O)NC1CCCCCC1` (stereo not given) here?
A: Its viability is 101% (inactive).
